Laboratory results published in ChEMBL document CHEMBL3632612, “Discovery of WQ-3810: Design, synthesis, and evaluation of 7-(3-alkylaminoazetidin-1-yl)fluoro-quinolones as orally active antibacterial agents” (Eur J Med Chem, 2015).
In brackets after ≈: the same amount, converted by molar mass.

Experiments:
[1] = system: Pseudomonas aeruginosa; experiment: Antibacterial activity against Pseudomonas aeruginosa IFO3445 assessed as growth inhibition at 128 to 0.002 mg/L incubated for 18 hrs at 37 degC by agar dilution method; assay type: functional; details: IFO3445, 18 h
How it was run: (§1)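 Agar dilution on Mueller Hinton agar per Japanese Society of Chemotherapy standard method; about 10⁴ cfu inoculated onto plates holding two-fold dilution series; incubation 37°C, 18 h; MIC read as growth endpoint.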

[2] = Drug excretion in Sprague-Dawley rat at 10 mg/kg, po after 24 hrs by HPLC; assay type: ADME, organism-based; details: in vivo, read-out: Drug excretion
How it was run: (§2)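 Six-week male Sprague-Dawley rats, fasted overnight; oral dose suspended in 0.5% methylcellulose, iv dose dissolved in 0.04 N NaOH. Urine from intact rats in metabolic cages, bile from bile duct-cannulated rats, 0–24 h. Bile alkaline-hydrolysed (1 N NaOH, 37°C, 1 h) to convert glucuronides; HPLC with UV 290 nm and internal standard; % of dose; mean ± S.D., three rats.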

[3] = Drug excretion in Sprague-Dawley rat urine at 5 mg/kg, iv after 24 hrs by HPLC; assay type: ADME, organism-based; details: read-out: Drug excretion; how it was run: as §2
[4] = system: Escherichia coli; experiment: Antibacterial activity against Escherichia coli 177 assessed as growth inhibition at 128 to 0.002 mg/L incubated for 18 hrs at 37 degC by agar dilution method; assay type: functional; details: Escherichia coli, 177, 18 h; how it was run: as §1
[5] = system: Proteus vulgaris; experiment: Antibacterial activity against Proteus vulgaris IFO3167 assessed as growth inhibition at 128 to 0.002 mg/L incubated for 18 hrs at 37 degC by agar dilution method; assay type: functional; details: IFO3167, 18 h; how it was run: as §1
[6] = system: Escherichia coli; experiment: Antibacterial activity against Escherichia coli NIHJ assessed as growth inhibition at 128 to 0.002 mg/L incubated for 18 hrs at 37 degC by agar dilution method; assay type: functional; how it was run: as §1
[7] = system: Providencia rettgeri; experiment: Antibacterial activity against Providencia rettgeri W1008 assessed as growth inhibition at 128 to 0.002 mg/L incubated for 18 hrs at 37 degC by agar dilution method; assay type: functional; details: W1008, 18 h; how it was run: as §1
[8] = system: Salmonella typhimurium; experiment: Antibacterial activity against Salmonella typhimurium IFO13245 assessed as growth inhibition at 128 to 0.002 mg/L incubated for 18 hrs at 37 degC by agar dilution method; assay type: functional, Salmonella enterica subsp. enterica serovar Typhimurium; details: Salmonella enterica, IFO13245, 18 h; how it was run: as §1
[9] = system: Klebsiella pneumoniae; experiment: Antibacterial activity against Klebsiella pneumoniae KC-1 assessed as growth inhibition at 128 to 0.002 mg/L incubated for 18 hrs at 37 degC by agar dilution method; assay type: functional; details: KC-1, 18 h; how it was run: as §1
[10] = system: Serratia marcescens; experiment: Antibacterial activity against Serratia marcescens IFO3736 assessed as growth inhibition at 128 to 0.002 mg/L incubated for 18 hrs at 37 degC by agar dilution method; assay type: functional; details: IFO3736, 18 h; how it was run: as §1
[11] = Drug excretion in Sprague-Dawley rat bile assessed as unmetabolized form at 10 mg/kg, po after 24 hrs by HPLC; assay type: ADME, organism-based; details: read-out: Drug excretion; how it was run: as §2
[12] = Solubility of the compound in JP2 solution at pH 6.8 after 24 hrs at 25 degC by HPLC; assay type: physicochemical
How it was run: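 Excess solid shaken in JP2 (50 mM potassium dihydrogenphosphate, pH 6.8) at 25°C for 24 h to equilibrium, filtered 0.45 µm; filtrate concentration by reversed-phase UPLC, UV 290 nm; mean ± S.D., n=3.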

[13] = Oral drug absorption in Sprague-Dawley rat at 10 mg/kg, po after 24 hrs by HPLC; assay type: ADME, organism-based; details: in vivo
How it was run: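 Absorption rate computed as total urinary plus biliary excretion (% of dose, summed means) after oral dosing divided by total after iv dosing; excretion measured in fasted male Sprague-Dawley rats by HPLC over 24 h, bile glucuronides alkaline-hydrolysed.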

[14] = Drug excretion in Sprague-Dawley rat urine at 10 mg/kg, po after 24 hrs by HPLC; assay type: ADME, organism-based; details: read-out: Drug excretion; how it was run: as §2
[15] = system: Pseudomonas aeruginosa; experiment: Antibacterial activity against Pseudomonas aeruginosa 15846 assessed as growth inhibition at 128 to 0.002 mg/L incubated for 18 hrs at 37 degC by agar dilution method; assay type: functional; details: Pseudomonas aeruginosa, 15846, 18 h; how it was run: as §1
[16] = system: Acinetobacter calcoaceticus; experiment: Antibacterial activity against Acinetobacter calcoaceticus Ac-54 assessed as growth inhibition at 128 to 0.002 mg/L incubated for 18 hrs at 37 degC by agar dilution method; assay type: functional; details: Ac-54, 18 h; how it was run: as §1
[17] = Drug excretion in Sprague-Dawley rat bile assessed as unmetabolized form at 5 mg/kg, iv after 24 hrs by HPLC; assay type: ADME, organism-based; details: read-out: Drug excretion; how it was run: as §2
[18] = biological target: DNA gyrase (Escherichia coli, UniProt P0AES4+P0AES6); experiment: Inhibition of Escherichia coli DNA gyrase preincubated for 5 mins at 37 degC before addition of relaxed pBR322 as substrate by supercoiling assay; assay type: protein-complex assay
[19] = system: Escherichia coli; experiment: Antibacterial activity against Escherichia coli KC-14 assessed as growth inhibition at 128 to 0.002 mg/L incubated for 18 hrs at 37 degC by agar dilution method; assay type: functional; details: KC-14, 18 h; how it was run: as §1
[20] = system: Morganella morganii; experiment: Antibacterial activity against Morganella morganii W1026 assessed as growth inhibition at 128 to 0.002 mg/L incubated for 18 hrs at 37 degC by agar dilution method; assay type: functional; details: W1026, 18 h; how it was run: as §1
[21] = system: Klebsiella pneumoniae; experiment: Antibacterial activity against Klebsiella pneumoniae DT-S assessed as growth inhibition at 128 to 0.002 mg/L incubated for 18 hrs at 37 degC by agar dilution method; assay type: functional; how it was run: as §1
[22] = system: Serratia marcescens; experiment: Antibacterial activity against Serratia marcescens T-55 assessed as growth inhibition at 128 to 0.002 mg/L incubated for 18 hrs at 37 degC by agar dilution method; assay type: functional; details: T-55, 18 h; how it was run: as §1
[23] = system: Pseudomonas aeruginosa; experiment: Antibacterial activity against Pseudomonas aeruginosa E-2 assessed as growth inhibition at 128 to 0.002 mg/L incubated for 18 hrs at 37 degC by agar dilution method; assay type: functional; details: E-2, 18 h; how it was run: as §1
[24] = system: Enterobacter cloacae; experiment: Antibacterial activity against Enterobacter cloacae IFO13535 assessed as growth inhibition at 128 to 0.002 mg/L incubated for 18 hrs at 37 degC by agar dilution method; assay type: functional; details: IFO13535, 18 h; how it was run: as §1
[25] = Passive permeability of the compound after 5 hrs at 25 degC by PAMPA assay; assay type: physicochemical; details: read-out: Peff
How it was run: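 PAMPA: 10 µM compound in PBS with 5% MeOH in donor, PBS acceptor; 25°C, 5 h; both sides quantified by HPLC; Peff derived from donor/acceptor concentrations, volumes, 0.3 cm² filter area and 18,000 s; mean ± S.D., n=3.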

[26] = system: Citrobacter freundii; experiment: Antibacterial activity against Citrobacter freundii IFO1268 assessed as growth inhibition at 128 to 0.002 mg/L incubated for 18 hrs at 37 degC by agar dilution method; assay type: functional; details: IFO1268, 18 h; how it was run: as §1
[27] = system: Proteus mirabilis; experiment: Antibacterial activity against Proteus mirabilis IFO3849 assessed as growth inhibition at 128 to 0.002 mg/L incubated for 18 hrs at 37 degC by agar dilution method; assay type: functional; details: IFO3849, 18 h; how it was run: as §1
[28] = Drug excretion in Sprague-Dawley rat assessed as unmetabolized form at 5 mg/kg, iv after 24 hrs by HPLC; assay type: ADME, organism-based; details: in vivo, read-out: Drug excretion; how it was run: as §2

MIC [1]	dose excreted at 24 h [2]	MIC [4]	MIC [5]	MIC [6]	MIC [7]	MIC [8]	MIC [9]	MIC [10]	MIC [15]	MIC [16]	IC50 [18]	MIC [19]	MIC [20]	MIC [21]	MIC [22]	MIC [23]	MIC [24]	MIC [26]	MIC [27]	SMILES	also measured
0.077 µg/mL (≈ 0.178 µM)	28%	0.006 µg/mL (≈ 0.0138 µM)	0.077 µg/mL (≈ 0.178 µM)	0.006 µg/mL (≈ 0.0138 µM)	0.077 µg/mL (≈ 0.178 µM)	0.077 µg/mL (≈ 0.178 µM)	0.077 µg/mL (≈ 0.178 µM)	0.077 µg/mL (≈ 0.178 µM)	0.077 µg/mL (≈ 0.178 µM)	0.077 µg/mL (≈ 0.178 µM)	554 nM	0.006 µg/mL (≈ 0.0138 µM)	0.077 µg/mL (≈ 0.178 µM)	0.077 µg/mL (≈ 0.178 µM)	0.077 µg/mL (≈ 0.178 µM)	0.077 µg/mL (≈ 0.178 µM)	0.077 µg/mL (≈ 0.178 µM)	0.077 µg/mL (≈ 0.178 µM)	0.077 µg/mL (≈ 0.178 µM)	CNC1CN(c2c(F)cc3c(=O)c(C(=O)O)cn(-c4nc(N)c(F)cc4F)c3c2C)C1	dose excreted at 24 h [3]: 49%; dose excreted at 24 h [11]: 16%; solubility at 24 h [12]: 3.1 µg/mL (≈ 7.15 µM); Fa at 24 h [13]: 31%; dose excreted at 24 h [14]: 13%; dose excreted at 24 h [17]: 41%; Papp at 5 h [25]: 0.19 ×10⁻⁶ cm/s; dose excreted at 24 h [28]: 90%
0.57 µg/mL (≈ 1.2 µM)	–	0.038 µg/mL (≈ 0.0799 µM)	0.57 µg/mL (≈ 1.2 µM)	0.038 µg/mL (≈ 0.0799 µM)	0.57 µg/mL (≈ 1.2 µM)	0.57 µg/mL (≈ 1.2 µM)	0.57 µg/mL (≈ 1.2 µM)	0.57 µg/mL (≈ 1.2 µM)	0.57 µg/mL (≈ 1.2 µM)	0.57 µg/mL (≈ 1.2 µM)	694 nM	0.038 µg/mL (≈ 0.0799 µM)	0.57 µg/mL (≈ 1.2 µM)	0.57 µg/mL (≈ 1.2 µM)	0.57 µg/mL (≈ 1.2 µM)	0.57 µg/mL (≈ 1.2 µM)	0.57 µg/mL (≈ 1.2 µM)	0.57 µg/mL (≈ 1.2 µM)	0.57 µg/mL (≈ 1.2 µM)	Cc1c(N2CC(NC(C)(C)C)C2)c(F)cc2c(=O)c(C(=O)O)cn(-c3nc(N)c(F)cc3F)c12	–
0.12 µg/mL (≈ 0.268 µM)	69%	0.006 µg/mL (≈ 0.0134 µM)	0.12 µg/mL (≈ 0.268 µM)	0.006 µg/mL (≈ 0.0134 µM)	0.12 µg/mL (≈ 0.268 µM)	0.12 µg/mL (≈ 0.268 µM)	0.12 µg/mL (≈ 0.268 µM)	0.12 µg/mL (≈ 0.268 µM)	0.12 µg/mL (≈ 0.268 µM)	0.12 µg/mL (≈ 0.268 µM)	174 nM	0.006 µg/mL (≈ 0.0134 µM)	0.12 µg/mL (≈ 0.268 µM)	0.12 µg/mL (≈ 0.268 µM)	0.12 µg/mL (≈ 0.268 µM)	0.12 µg/mL (≈ 0.268 µM)	0.12 µg/mL (≈ 0.268 µM)	0.12 µg/mL (≈ 0.268 µM)	0.12 µg/mL (≈ 0.268 µM)	CCNC1CN(c2c(F)cc3c(=O)c(C(=O)O)cn(-c4nc(N)c(F)cc4F)c3c2C)C1	dose excreted at 24 h [3]: 41%; dose excreted at 24 h [11]: 49%; solubility at 24 h [12]: 45 µg/mL (≈ 101 µM); Fa at 24 h [13]: 76%; dose excreted at 24 h [14]: 20%; dose excreted at 24 h [17]: 51%; Papp at 5 h [25]: 0.29 ×10⁻⁶ cm/s; dose excreted at 24 h [28]: 91%

SMILES	MIC [1]	dose excreted at 24 h [2]	MIC [4]	MIC [5]	MIC [6]	MIC [7]	MIC [8]	MIC [9]	MIC [10]	MIC [15]	MIC [16]	IC50 [18]	MIC [19]	MIC [20]	MIC [21]	MIC [22]	MIC [23]	MIC [24]	MIC [26]	MIC [27]	also measured
C[C@H]1COc2c(N3CCN(C)CC3)c(F)cc3c(=O)c(C(=O)O)cn1c23.C[C@H]1COc2c(N3CCN(C)CC3)c(F)cc3c(=O)c(C(=O)O)cn1c23.O [LEVOFLOXACIN]	–	–	0.019 µg/mL	0.12 µg/mL	0.019 µg/mL	0.12 µg/mL	0.12 µg/mL	0.12 µg/mL	0.12 µg/mL	–	0.12 µg/mL	–	0.019 µg/mL	0.12 µg/mL	0.12 µg/mL	0.12 µg/mL	–	0.12 µg/mL	0.12 µg/mL	0.12 µg/mL	–
